Reference: ChEMBL document CHEMBL1127507, “Search for the pharmacophore of bispyridinium-type allosteric modulators of muscarinic receptors” (J Med Chem, 1994)
Where “and” joins values, the source holds several entries; their conditions need not be identical. Identical values can stand only once.

Columns and labels:
[1] = target: T1, Muscarinic acetylcholine receptor M2 (Sus scrofa) (UniProt P06199); assay: Hill coefficient, slope factors of reduction in dissociation rate of [3H]NMS from M2 receptor of pig heart
T1 sequence (whole entry): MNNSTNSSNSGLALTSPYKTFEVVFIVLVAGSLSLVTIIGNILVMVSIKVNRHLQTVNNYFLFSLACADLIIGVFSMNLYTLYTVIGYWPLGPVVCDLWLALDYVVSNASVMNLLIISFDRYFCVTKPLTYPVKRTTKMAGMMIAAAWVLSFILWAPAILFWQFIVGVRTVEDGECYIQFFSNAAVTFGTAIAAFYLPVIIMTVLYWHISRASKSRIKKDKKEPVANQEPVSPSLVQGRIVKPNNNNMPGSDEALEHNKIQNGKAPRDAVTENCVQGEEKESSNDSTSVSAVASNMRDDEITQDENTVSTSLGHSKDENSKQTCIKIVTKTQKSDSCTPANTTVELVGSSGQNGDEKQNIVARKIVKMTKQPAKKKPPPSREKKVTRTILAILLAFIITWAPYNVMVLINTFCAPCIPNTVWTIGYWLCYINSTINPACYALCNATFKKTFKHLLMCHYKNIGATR
Procedure, shortened: (§1)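 Porcine ventricular membranes (sucrose homogenate, 80000g pellet in 50 mM Tris-HCl pH 7.4) preincubated 30 min with 0.2 nM [3H]NMS in 3 mM MgHPO4/50 mM Tris-HCl, pH 7.3, 37 °C; dissociation started with 1 μM atropine plus compound. Residual binding at 4 min (two-point) gave k-1; sigmoid fit yielded EC50 and slope; filtration, scintillation; n=3-5.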

[2] = target: T2, Muscarinic acetylcholine receptor M2 (Sus scrofa, UniProt P06199); assay: Reduction of dissociation rate of [3H]N-methylscopolamine ([3H]NMS) from muscarinic acetylcholine receptor M2 of pig heart; procedure, shortened: as §1
T2 sequence (P06199 whole entry): T1 sequence (whole entry)

[3] = Partition coefficient (logP); type: physicochemical; conditions: octanol/water
Procedure, shortened: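 Compound at 5×10^-5 M in octanol-saturated Na2HPO4 buffer pH 7.4, absorbance at 290 nm; 0.7 mL shaken 2 h with equal volume buffer-saturated octanol, centrifuged, aqueous absorbance remeasured; partition coefficient and log P from absorbance difference.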

nH [1] | EC50 [2] | logP [3] | Compound
1.5 and 1.3 | 25 µM | 1.7 | C[N+](C)(C)CCC[n+]1ccc(/C=N/OCc2c(Cl)cccc2Cl)cc1
1.1 | 17 µM | – | N#Cc1cc[n+](CCC[n+]2ccc(/C=N/OCc3c(Cl)cccc3Cl)cc2)cc1
1.2 | 4.5 µM | -2 | CO/N=C/c1cc[n+](CCC[n+]2ccc(/C=N/OCc3c(Cl)cccc3Cl)cc2)cc1
1.2 | 21 µM | – | Clc1cccc(Cl)c1CO/N=C/c1cc[n+](CCC[n+]2ccccc2)cc1
1.3 | 4.2 µM | 1.5 | CN(C)c1cc[n+](CCC[n+]2ccc(/C=N/OCc3c(Cl)cccc3Cl)cc2)cc1
1.1 | 12 µM | 1.3 | Cc1cc[n+](CCC[n+]2ccc(/C=N/OCc3c(Cl)cccc3Cl)cc2)cc1
1.5 | 6 µM | 0.3 | COc1ccc(CCC[n+]2ccc(/C=N/OCc3c(Cl)cccc3Cl)cc2)cc1

Continued, compound first:

Compound | nH [1] | EC50 [2] | logP [3]
CC[N+](CC)(CC)CCC[n+]1ccc(/C=N/OCc2c(Cl)cccc2Cl)cc1 | 0.9 | 23 µM | 1.4
O/N=C/c1cc[n+](CCC[n+]2ccc(/C=N/O)cc2)cc1 [TRIMEDOXIME] | – | > 1000 µM | –
CO/N=C/c1cc[n+](CCC[n+]2ccc(/C=N/OC)cc2)cc1 | – | > 1000 µM | –
CCC[n+]1ccc(/C=N/OCc2c(Cl)cccc2Cl)cc1 | 1.2 | 26 µM | 0.6
Clc1cccc(Cl)c1CO/N=C/c1cc[n+](CCCc2ccccc2)cc1 | 1.2 | 9.4 µM | 0.5
O/N=C/c1cc[n+](CCC[n+]2ccc(/C=N/OCc3c(Cl)cccc3Cl)cc2)cc1 | 1.3 | 11 µM | 1.7
Clc1cccc(Cl)c1CO/N=C/c1cc[n+](CCC[n+]2ccc(/C=N/OCc3c(Cl)cccc3Cl)cc2)cc1 | 1.7 | 4.7 µM | 0.6
